{"source": "ChEMBL document CHEMBL1157608", "about": "“The discovery of 4-{1-[({2,5-dimethyl-4-[4-(trifluoromethyl)benzyl]-3-thienyl}carbonyl)amino]cyclopropyl}benzoic acid (MK-2894), a potent and selective prostaglandin E2 subtype 4 receptor antagonist” (J Med Chem, 2010)", "key": {"[1]": {"system": "Rattus norvegicus", "assay": "Gastrointestinal toxicity in Sprague-Dawley rat assessed as urinary excretion of 51Cr-EDTA at 3 to 30 mg/kg/day, po once daily for 5 days", "type": "organism-based, Urine", "parameters": "route oral", "conditions": "in vivo, 120 h", "procedure,_shortened": "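Male SD rats dosed orally once daily in 0.5% methocel (3, 10, 30 mg/kg for 5 days, or 5 mg/kg for 3 days); single oral 51Cr-EDTA given on day 4 or day 2 respectively; urinary 51Cr excretion as GI permeability index; n = 5/group treated, 4 vehicle; 1-way ANOVA/Dunnett's.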"}, "[2]": {"assay": "Cmax in Sprague-Dawley rat at 20 mg/kg, po", "type": "ADME, organism-based", "parameters": "dose 20 mg/kg, route oral", "conditions": "in vivo", "procedure,_shortened": "(§1)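 Overnight-fasted animals dosed po in 0.5% methocel or iv in 60% PEG 200; plasma from serial blood samples stored at -10 °C, protein-precipitated with equal volume acetonitrile/0.1% formic acid, analysed by LC/MS/MS with internal standard against spiked blank-plasma standards; Cmax from po data, half-life from iv data.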"}, "[3]": {"molecular_target": "T1, Prostaglandin E2 receptor EP3 subtype (Homo sapiens, UniProt P43115)", "T1 sequence (P43115 whole entry)": "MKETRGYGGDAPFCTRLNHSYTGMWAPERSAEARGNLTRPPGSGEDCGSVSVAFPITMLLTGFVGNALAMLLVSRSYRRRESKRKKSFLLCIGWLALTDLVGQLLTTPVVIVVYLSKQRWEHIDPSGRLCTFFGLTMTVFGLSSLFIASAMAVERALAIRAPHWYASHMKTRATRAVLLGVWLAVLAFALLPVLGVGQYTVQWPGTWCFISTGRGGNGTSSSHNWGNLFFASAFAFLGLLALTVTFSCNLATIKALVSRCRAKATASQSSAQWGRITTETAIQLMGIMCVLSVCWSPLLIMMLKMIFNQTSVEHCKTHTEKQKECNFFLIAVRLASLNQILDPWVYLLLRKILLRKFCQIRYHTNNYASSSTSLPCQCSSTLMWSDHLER", "assay": "Displacement of [3H]PGE2 from human EP3 receptor expressed in HEK293-EBNA cells by scintillation counting", "type": "cell-based", "procedure,_shortened": "(§2)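 Radioligand binding on membranes from HEK 293(EBNA) clonal lines overexpressing each prostanoid receptor, using the respective 3H-prostaglandin or thromboxane ligand; EP4 binding also run with 10% human serum; Ki as means of at least three experiments (rEP2, rEP3 n = 1).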"}, "[4]": {"molecular_target": "Prostaglandin E2 receptor EP2 subtype (Homo sapiens, UniProt P43116)", "sequence (P43116 whole entry)": "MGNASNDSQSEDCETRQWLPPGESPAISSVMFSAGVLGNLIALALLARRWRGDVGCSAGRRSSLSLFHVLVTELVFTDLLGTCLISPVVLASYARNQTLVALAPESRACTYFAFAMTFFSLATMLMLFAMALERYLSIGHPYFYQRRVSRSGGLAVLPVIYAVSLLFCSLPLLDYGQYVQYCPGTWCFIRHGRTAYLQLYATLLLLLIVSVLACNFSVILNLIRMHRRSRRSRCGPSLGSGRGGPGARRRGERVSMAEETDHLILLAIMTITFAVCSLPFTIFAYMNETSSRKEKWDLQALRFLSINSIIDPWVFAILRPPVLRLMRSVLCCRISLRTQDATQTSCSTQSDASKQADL", "assay": "Displacement of [3H]PGE2 from human EP2 receptor expressed in HEK293-EBNA cells by scintillation counting", "type": "cell-based", "procedure,_shortened": "as §2"}, "[5]": {"organism": "Rattus norvegicus", "assay": "Analgesic activity against complete Freund's adjuvant-induced Sprague-Dawley rat inflammatory pain assessed as inhibition of chronic paw swelling", "type": "functional", "procedure,_shortened": "(§3)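 Adjuvant-induced arthritis in rats: CFA injected into primary paw on day 0; oral dosing in 0.5% methocel once daily for 9 days starting day 9; secondary paw swelling measured; plasma levels taken 24 h after final dose; n = 7/group; 1-way ANOVA/Dunnett's vs vehicle.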"}, "[6]": {"assay": "Oral bioavailability in C57BL/6 mouse at 20 mg/kg", "type": "ADME, organism-based", "conditions": "in vivo", "procedure,_shortened": "as §1"}, "[7]": {"molecular_target": "T2, Prostaglandin E2 receptor EP1 subtype (Rattus norvegicus, UniProt P70597)", "T2 sequence (P70597 whole entry)": "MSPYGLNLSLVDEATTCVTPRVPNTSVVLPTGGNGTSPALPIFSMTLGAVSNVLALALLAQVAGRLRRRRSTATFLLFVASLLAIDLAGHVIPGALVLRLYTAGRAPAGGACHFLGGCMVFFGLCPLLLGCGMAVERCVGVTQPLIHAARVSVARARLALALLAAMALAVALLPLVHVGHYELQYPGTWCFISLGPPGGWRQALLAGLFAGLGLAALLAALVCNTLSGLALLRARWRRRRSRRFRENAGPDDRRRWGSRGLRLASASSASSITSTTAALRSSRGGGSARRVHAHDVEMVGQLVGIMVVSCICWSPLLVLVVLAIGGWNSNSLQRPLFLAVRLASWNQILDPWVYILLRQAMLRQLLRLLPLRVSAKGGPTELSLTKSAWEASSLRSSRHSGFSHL", "assay": "Displacement of [3H]PGE2 from rat EP1 receptor expressed in HEK293-EBNA cells by scintillation counting", "type": "cell-based", "procedure,_shortened": "as §2"}, "[8]": {"molecular_target": "T3, Prostaglandin E2 receptor EP4 subtype (Homo sapiens, UniProt P35408)", "T3 sequence (P35408 whole entry)": "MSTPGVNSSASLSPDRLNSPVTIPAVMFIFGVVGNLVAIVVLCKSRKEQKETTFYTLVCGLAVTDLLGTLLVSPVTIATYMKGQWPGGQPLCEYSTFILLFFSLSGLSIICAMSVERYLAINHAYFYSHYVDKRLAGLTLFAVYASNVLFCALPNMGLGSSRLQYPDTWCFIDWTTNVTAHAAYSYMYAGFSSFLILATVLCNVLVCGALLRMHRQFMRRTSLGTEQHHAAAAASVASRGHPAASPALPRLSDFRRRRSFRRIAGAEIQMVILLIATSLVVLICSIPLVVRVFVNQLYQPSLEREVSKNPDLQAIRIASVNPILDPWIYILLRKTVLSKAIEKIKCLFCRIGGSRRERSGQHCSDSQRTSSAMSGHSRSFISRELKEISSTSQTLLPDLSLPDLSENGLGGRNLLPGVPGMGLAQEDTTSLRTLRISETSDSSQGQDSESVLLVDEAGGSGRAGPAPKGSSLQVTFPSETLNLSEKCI", "assay": "Displacement of [3H]PGE2 from human EP4 receptor expressed in HEK293-EBNA cells by scintillation counting in presence of 10% human serum", "type": "cell-based", "procedure,_shortened": "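Radioligand binding on membranes from HEK 293(EBNA) clonal cells overexpressing human EP4, [3H]PGE2 as tracer, run with 10% human serum added to assess serum protein binding; Ki values are means of at least three experiments.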"}, "[9]": {"molecular_target": "Prostaglandin F2-alpha receptor (Homo sapiens, UniProt P43088)", "sequence (P43088 whole entry)": "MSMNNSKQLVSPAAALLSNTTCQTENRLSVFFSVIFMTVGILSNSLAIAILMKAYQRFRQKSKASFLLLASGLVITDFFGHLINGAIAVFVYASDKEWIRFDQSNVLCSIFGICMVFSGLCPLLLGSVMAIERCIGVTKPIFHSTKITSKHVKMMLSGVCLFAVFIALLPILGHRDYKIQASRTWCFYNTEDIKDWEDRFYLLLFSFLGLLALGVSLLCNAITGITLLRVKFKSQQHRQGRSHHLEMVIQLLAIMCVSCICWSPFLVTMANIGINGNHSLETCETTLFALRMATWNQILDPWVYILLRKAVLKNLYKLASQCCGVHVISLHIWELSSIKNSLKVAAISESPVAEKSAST", "assay": "Displacement of [3H]PGF2alpha from human FP receptor expressed in HEK293-EBNA cells by scintillation counting", "type": "cell-based", "procedure,_shortened": "as §2"}, "[10]": {"assay": "Half life in C57BL/6 mouse at 5 mg/kg, iv", "type": "ADME, organism-based", "parameters": "dose 5 mg/kg, route intravenous", "conditions": "in vivo", "procedure,_shortened": "as §1"}, "[11]": {"system": "Rattus norvegicus", "assay": "Plasma concentration in complete Freund's adjuvant-induced Sprague-Dawley rat inflammatory pain model at 0.1 mg/kg/day, po", "type": "ADME, organism-based", "parameters": "route oral", "conditions": "in vivo", "procedure,_shortened": "as §3"}, "[12]": {"assay": "Plasma clearance in Beagle dog at 5 mg/kg, po and 1 mg/kg, iv", "type": "ADME, organism-based, Canis lupus familiaris", "procedure,_shortened": "as §1"}, "[13]": {"system": "Cynomolgus monkey", "assay": "Half life bioavailability in cynomolgus monkey at 1 mg/kg, iv", "type": "ADME, organism-based, Macaca fascicularis", "conditions": "in vivo", "procedure,_shortened": "as §1"}, "[14]": {"assay": "Oral bioavailability in cynomolgus monkey at 5 mg/kg", "type": "ADME, organism-based, Macaca fascicularis", "conditions": "in vivo", "procedure,_shortened": "as §1"}, "[15]": {"molecular_target": "Prostaglandin E2 receptor EP2 subtype (Rattus norvegicus, UniProt Q62928)", "sequence (Q62928 whole entry)": "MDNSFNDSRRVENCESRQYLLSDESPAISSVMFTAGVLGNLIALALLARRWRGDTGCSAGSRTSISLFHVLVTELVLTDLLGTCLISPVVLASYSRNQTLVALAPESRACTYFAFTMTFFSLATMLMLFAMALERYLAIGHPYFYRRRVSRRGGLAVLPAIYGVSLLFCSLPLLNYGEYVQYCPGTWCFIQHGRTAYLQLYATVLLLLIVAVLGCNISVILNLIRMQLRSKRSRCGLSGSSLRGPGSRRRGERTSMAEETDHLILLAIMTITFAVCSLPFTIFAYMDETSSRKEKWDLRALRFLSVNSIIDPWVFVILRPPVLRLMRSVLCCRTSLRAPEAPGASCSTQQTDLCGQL", "assay": "Displacement of [3H]PGE2 from rat EP2 receptor expressed in HEK293-EBNA cells by scintillation counting", "type": "cell-based", "procedure,_shortened": "as §2"}, "[16]": {"assay": "Cmax in C57BL/6 mouse at 20 mg/kg, po", "type": "ADME, organism-based", "parameters": "dose 20 mg/kg, route oral", "conditions": "in vivo", "procedure,_shortened": "as §1"}, "[17]": {"assay": "Half life in Sprague-Dawley rat at 5 mg/kg, iv", "type": "ADME, organism-based", "parameters": "dose 5 mg/kg, route intravenous", "conditions": "in vivo", "procedure,_shortened": "as §1"}, "[18]": {"assay": "Oral bioavailability in Sprague-Dawley rat at 20 mg/kg", "type": "ADME, organism-based", "conditions": "in vivo", "procedure,_shortened": "as §1"}, "[19]": {"molecular_target": "Prostacyclin receptor (Homo sapiens, UniProt P43119)", "sequence (P43119 whole entry)": "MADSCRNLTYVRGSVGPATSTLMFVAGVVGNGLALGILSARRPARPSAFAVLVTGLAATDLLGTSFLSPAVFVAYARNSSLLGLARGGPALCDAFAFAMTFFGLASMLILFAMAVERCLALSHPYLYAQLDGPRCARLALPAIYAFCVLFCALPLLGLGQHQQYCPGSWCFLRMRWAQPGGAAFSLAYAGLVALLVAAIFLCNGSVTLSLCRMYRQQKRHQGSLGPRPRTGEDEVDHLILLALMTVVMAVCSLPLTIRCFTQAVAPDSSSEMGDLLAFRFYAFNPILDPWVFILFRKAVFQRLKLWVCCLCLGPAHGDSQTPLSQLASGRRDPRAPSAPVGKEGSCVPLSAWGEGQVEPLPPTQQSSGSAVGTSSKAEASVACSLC", "assay": "Displacement of [3H]iloprost from human IP receptor expressed in HEK293-EBNA cells by scintillation counting", "type": "cell-based", "procedure,_shortened": "as §2"}, "[20]": {"assay": "Cmax in Beagle dog at 5 mg/kg, po", "type": "ADME, organism-based, Canis lupus familiaris", "parameters": "dose 5 mg/kg, route oral", "conditions": "in vivo", "procedure,_shortened": "as §1"}, "[21]": {"assay": "Volume of distribution at steady state in Beagle dog at 5 mg/kg, po and 1 mg/kg, iv", "type": "ADME, organism-based, Canis lupus familiaris", "conditions": "in vivo, read-out: Vdss", "procedure,_shortened": "as §1"}, "[22]": {"system": "Rattus norvegicus", "assay": "Analgesic activity in po dosed Sprague-Dawley rat assessed as inhibition of carrageenan-induced mechanical hyperalgesia relative to control", "type": "functional", "procedure,_shortened": "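SD rats given subplantar carrageenan; compound dosed orally as a single dose; mechanical hyperalgesia read at 3 h post carrageenan, 1 h post dose; inhibition expressed vs vehicle control; n = 10-20/group; 1-way ANOVA/Dunnett's.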"}, "[23]": {"assay": "Cmax bioavailability in cynomolgus monkey at 5 mg/kg, po", "type": "ADME, organism-based, Macaca fascicularis", "parameters": "dose 5 mg/kg, route oral", "conditions": "in vivo", "procedure,_shortened": "as §1"}, "[24]": {"molecular_target": "T3, Prostaglandin E2 receptor EP4 subtype", "assay": "Antagonist activity at human EP4 receptor expressed in HEK293 cells assessed as inhibition of PGE2-induced cAMP accumulation by scintillation proximity assay", "type": "functional, cell-based", "procedure,_shortened": "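HEK 293 cells; inhibition of PGE2-induced cAMP accumulation measured, with and without 10% human serum; means of at least three experiments.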"}, "[25]": {"assay": "Plasma clearance in Sprague-Dawley rat at 20 mg/kg, po and 5 mg/kg, iv", "type": "ADME, organism-based", "procedure,_shortened": "as §1"}}, "data": [{"compound": "Cc1sc(C)c(C(=O)NC2(c3ccc(C(=O)O)cc3)CC2)c1Cc1ccc(C(F)(F)F)cc1", "values": [{"measurement": "Activity", "setting": "[1]", "value": "Non-toxic"}, {"measurement": "Cmax", "setting": "[2]", "value": 4500, "unit": "nM"}, {"measurement": "Ki", "setting": "[3]", "value": "> 7.9", "unit": "µM"}, {"measurement": "Ki", "setting": "[4]", "value": 5.9, "unit": "µM"}, {"measurement": "Activity", "setting": "[5]", "value": "Dose-dependent effect"}, {"measurement": "ED50", "setting": "[5]", "value": 0.02, "unit": "mg/kg"}, {"measurement": "bioavailability", "setting": "[6]", "value": 21, "unit": "%"}, {"measurement": "Ki", "setting": "[7]", "value": "> 29", "unit": "µM"}, {"measurement": "Ki", "setting": "[8]", "value": 0.00097, "unit": "µM"}, {"measurement": "Ki", "setting": "[9]", "value": "> 24", "unit": "µM"}, {"measurement": "half-life", "setting": "[10]", "value": 15, "unit": "h"}, {"measurement": "concentration", "setting": "[11]", "value": 4, "unit": "nM"}, {"measurement": "clearance", "setting": "[12]", "value": 3.2, "unit": "mL/min/kg"}, {"measurement": "t1/2", "setting": "[13]", "value": 19, "unit": "h"}, {"measurement": "bioavailability", "setting": "[14]", "value": 18, "unit": "%"}, {"measurement": "Ki", "setting": "[15]", "value": 7.2, "unit": "µM"}, {"measurement": "Cmax", "setting": "[16]", "value": 1400, "unit": "nM"}, {"measurement": "half-life", "setting": "[17]", "value": 4.5, "unit": "h"}, {"measurement": "bioavailability", "setting": "[18]", "value": 29, "unit": "%"}, {"measurement": "Ki", "setting": "[19]", "value": "> 22", "unit": "µM"}, {"measurement": "Cmax", "setting": "[20]", "value": 3300, "unit": "nM"}, {"measurement": "Vd", "setting": "[21]", "value": 0.91, "unit": "L/kg"}, {"measurement": "inhibition (INH)", "setting": "[22]", "value": 60, "unit": "%"}, {"measurement": "Cmax", "setting": "[23]", "value": 50, "unit": "nM"}, {"measurement": "IC50", "setting": "[24]", "value": 0.0025, "unit": "µM"}, {"measurement": "clearance", "setting": "[25]", "value": 9.2, "unit": "mL/min/kg"}]}]}
